Test results from ChEMBL document CHEMBL1153581, “Synthesis, antiviral and anticancer activity of some novel thioureas derived from N-(4-nitro-2-phenoxyphenyl)-methanesulfonamide” (Eur J Med Chem, 2009).
In brackets after ≈: the same amount, converted by molar mass.

How the values were obtained:
HeLa = experiment: Cytotoxicity against human HeLa cells assessed as change in cell morphology; assay type: functional
How it was run: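 The minimum cytotoxic concentration (MCC) is the concentration causing a microscopically detectable alteration of cell morphology in the uninfected host cell culture.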

Human alphaherpesvirus 1 [1] = experiment: Antiviral activity against HSV1 KOS infected in HEL cells assessed as protection against virus-induced cytopathogenicity; assay type: functional; settings: Human alphaherpesvirus 1, KOS
Human alphaherpesvirus 2 = experiment: Antiviral activity against Herpes simplex virus 2 infected in HEL cells assessed as protection against in virus-induced cytopathogenicity; assay type: functional
[2] = system: Vesicular stomatitis virus; experiment: Antiviral activity against sVesicular stomatitis virus infected in HEL cells assessed as protection against virus-induced cytopathogenicity; assay type: functional
Human alphaherpesvirus 1 [3] = experiment: Antiviral activity against acyclovir-resistant thymidine kinase-deficient HSV1 KOS infected in human HEL cells assessed as protection against virus-induced cytopathogenicity; assay type: functional; settings: Human alphaherpesvirus 1, KOS
[4] = system: Vesicular stomatitis virus; experiment: Antiviral activity against Vesicular stomatitis virus infected in human HeLa cells assessed as protection against virus-induced cytopathogenicity; assay type: functional
Coxsackievirus B4 [5] = experiment: Antiviral activity against Coxsackievirus B4 infected in human HeLa cells assessed as protection against virus-induced cytopathogenicity; assay type: functional; settings: Enterovirus B
[6] = system: Respiratory syncytial virus; experiment: Antiviral activity against RSV infected in human HeLa cells assessed as protection against virus-induced cytopathogenicity; assay type: functional
Human respirovirus 3 = experiment: Antiviral activity against Parainfluenza-3 virus infected in african green monkey Vero cells assessed as protection against virus-induced cytopathogenicity; assay type: functional
[7] = system: Mammalian orthoreovirus 1; experiment: Antiviral activity against Reovirus 1 infected in african green monkey Vero cells assessed as protection against virus-induced cytopathogenicity; assay type: functional
Sindbis virus = experiment: Antiviral activity against Sindbis virus infected in african green monkey Vero cells assessed as protection against virus-induced cytopathogenicity; assay type: functional
Coxsackievirus B4 [8] = experiment: Antiviral activity against Coxsackievirus B4 infected in african green monkey Vero cells assessed as protection against virus-induced cytopathogenicity; assay type: functional; settings: Enterovirus B
Punta Toro virus = experiment: Antiviral activity against Punta Toro virus infected in african green monkey Vero cells assessed as protection against virus-induced cytopathogenicity; assay type: functional
[9] = Cytotoxicity against HEL cells assessed as change in cell morphology; assay type: cell-based; settings: human
How it was run: (§1)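 HEL cell cultures examined under the microscope. Minimal cytotoxic concentration (MCC) is the concentration that causes a microscopically detectable alteration of cell morphology. Compounds were tested at subtoxic concentrations alongside the antiviral tests.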

[10] = Cytotoxicity against african green monkey Vero cells assessed as change in cell morphology; assay type: cell-based; settings: chlorocebus sabaeus
How it was run: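 Vero cell cultures were used for the broad-spectrum antiviral screen. The MCC endpoint is the lowest concentration that causes a microscopically detectable alteration of cell morphology. Activity was called when 5 × MIC < MCC.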

Human betaherpesvirus 5 = experiment: Antiviral activity against Cytomegalovirus AD169 infected in HEL cells assessed as reduction in virus plaque formation; assay type: functional, organism-based; settings: Human betaherpesvirus 5, AD169, HEL
How it was run: (§2)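 Plaque reduction in HEL cells against CMV (AD-169, Davis) or VZV (TK⁺ OKA, TK⁻ 07/1), using a virus input of 20 PFU. EC50 is the concentration that reduced plaque formation by 50%.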

Cytomegalovirus = experiment: Antiviral activity against Cytomegalovirus Davis infected in HEL cells assessed as reduction in virus plaque formation; assay type: functional, organism-based; settings: Human betaherpesvirus 5, Davis; how it was run: as §2
Human alphaherpesvirus 3 [11] = experiment: Antiviral activity against Varicella Zoster Virus OKA infected in HEL cells assessed as reduction in virus plaque formation; assay type: functional, organism-based; settings: Human alphaherpesvirus 3, OKA; how it was run: as §2
Human alphaherpesvirus 3 [12] = experiment: Antiviral activity against thymidine kinase deficient Varicella Zoster Virus 07/1 infected in HEL cells assessed as reduction in virus plaque formation; assay type: functional, organism-based; settings: Human alphaherpesvirus 3, 07/1, HEL; how it was run: as §2
[13] = Cytotoxicity against Cytomegalovirus infected HEL cells assessed as change in cell morphology; assay type: cell-based; settings: human; how it was run: as §1
[14] = Cytotoxicity against Cytomegalovirus infected HEL cells assessed as reduction in cell growth; assay type: cell-based; settings: human
[15] = Cytotoxicity against Varicella Zoster Virus infected human […] cells assessed as change in cell morphology; assay type: cell-based
[16] = Cytotoxicity against Varicella Zoster Virus infected human […] cells assessed as reduction in cell growth; assay type: cell-based
[17] = Selectivity index, ratio of MCC for HEL cells to MIC50 for vaccinia virus; assay type: functional
How it was run: (§3)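 In HEL cell cultures, SI = MCC/MIC. MCC is the concentration giving microscopically detectable alteration of HEL cell morphology, and MIC is the minimal concentration effective against vaccinia or VSV cytopathicity.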

[18] = Selectivity index, ratio of MCC for HEL cells to MIC50 for vesicular stomatitis virus; assay type: functional; how it was run: as §3
[19] = system: Human immunodeficiency virus 2; experiment: Antiviral activity against HIV-2 ROD infected human MT4 cells assessed as protection against virus-induced cytopathogenicity; assay type: functional, organism-based; settings: Human immunodeficiency virus 2, ISOLATE ROD
How it was run: (§4)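 HIV-1 (IIIB) or HIV-2 (ROD) infection of MT-4 cells, scored as protection against virus-induced cytopathicity. IC50 was derived from protection.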

[20] = system: Human immunodeficiency virus 1; experiment: Antiviral activity against HIV-1 3B infected human MT4 cells assessed as protection against virus-induced cytopathogenicity; assay type: functional, organism-based; settings: Human immunodeficiency virus 1, 3B; how it was run: as §4
[21] = Cytotoxicity against HIV-1 3B infected human MT4 cells; assay type: cell-based; settings: HIV-1 3B-infected MT4 cells

SMILES	MCC (HeLa) [µg/mL]	MIC50 (Human alphaherpesvirus 1 [1]) [µg/mL]	MIC50 (Human alphaherpesvirus 2) [µg/mL]	MIC50 [2] [µg/mL]	MIC50 (Human alphaherpesvirus 1 [3]) [µg/mL]	MIC50 [4] [µg/mL]	MIC50 (Coxsackievirus B4 [5]) [µg/mL]	MIC50 [6] [µg/mL]	MIC50 (Human respirovirus 3) [µg/mL]	MIC50 [7] [µg/mL]	MIC50 (Sindbis virus) [µg/mL]	MIC50 (Coxsackievirus B4 [8]) [µg/mL]	MIC50 (Punta Toro virus) [µg/mL]	MCC [9] [µg/mL]	MCC [10] [µg/mL]	EC50 (Human betaherpesvirus 5) [µg/mL]	EC50 (Cytomegalovirus) [µg/mL]	EC50 (Human alphaherpesvirus 3 [11]) [µg/mL]	EC50 (Human alphaherpesvirus 3 [12]) [µg/mL]	CC50 [13] [µg/mL]	further results
CS(=O)(=O)Nc1ccc(NC(=S)Nc2ccc([N+](=O)[O-])cc2)cc1Oc1ccccc1	40	> 8	> 8	8 (≈ 17.4 µM)	8 (≈ 17.4 µM)	> 8	> 8	> 8	> 8	> 8	> 8	> 8	> 8	40	40	54.7 (≈ 119 µM)	54.7 (≈ 119 µM)	> 20	> 20	> 100	CC50 [14]: > 100 µg/mL; CC50 [15]: 100 µg/mL (≈ 218 µM); CC50 [16]: > 100 µg/mL; Selectivity Index [17]: 5; Selectivity Index [18]: 5; IC50 [19]: > 15.2 µg/mL; IC50 [20]: > 15.2 µg/mL; CC50 [21]: 15.2 µg/mL (≈ 33.1 µM)
Nc1ncnc2c1ncn2C[C@H](O)CO [(S)-DHPA]	> 250	–	–	–	–	150 (≈ 717 µM)	150 (≈ 717 µM)	> 250	50 (≈ 239 µM)	250 (≈ 1190 µM)	> 250	> 250	> 250	–	> 250	–	–	–	–	–	–
Nc1nc2c(ncn2COCCO)c(=O)[nH]1 [ACYCLOVIR]	–	–	0.4 (≈ 1.78 µM)	> 250	50 (≈ 222 µM)	–	–	–	–	–	–	–	–	> 250	–	–	–	–	–	–	–
O=c1[nH]c(=O)n([C@H]2C[C@H](O)[C@@H](CO)O2)cc1/C=C/Br [BRIVUDINE]	> 250	–	10 (≈ 30 µM)	> 250	> 250	> 250	> 250	> 250	> 250	> 250	> 250	> 250	> 250	> 250	> 250	–	–	–	–	–	–
Nc1ccn(C[C@@H](CO)OCP(=O)(O)O)c(=O)n1.O.O [CIDOFOVIR]	–	–	–	–	–	–	–	–	–	–	–	–	–	–	–	0.24	0.37	0.0095	12.6	400	CC50 [14]: 57 µg/mL; CC50 [15]: > 50 µg/mL; CC50 [16]: 244 µg/mL
Nc1nc2c(ncn2COC(CO)CO)c(=O)[nH]1 [GANCICLOVIR]	–	0.032 (≈ 0.125 µM)	0.0064 (≈ 0.0251 µM)	> 100	2.4 (≈ 9.4 µM)	–	–	–	–	–	–	–	–	> 100	–	1.4 (≈ 5.49 µM)	1.7 (≈ 6.66 µM)	1 (≈ 3.92 µM)	15 (≈ 58.8 µM)	400 (≈ 1570 µM)	CC50 [14]: 80 µg/mL (≈ 313 µM); CC50 [15]: > 50 µg/mL; CC50 [16]: 190 µg/mL (≈ 744 µM)
NC(=O)c1ncn([C@@H]2O[C@H](CO)[C@@H](O)[C@H]2O)n1 [RIBAVIRIN]	> 250	250 (≈ 1020 µM)	250 (≈ 1020 µM)	150 (≈ 614 µM)	> 250	30 (≈ 123 µM)	150 (≈ 614 µM)	50 (≈ 205 µM)	150 (≈ 614 µM)	150 (≈ 614 µM)	> 250	> 250	250 (≈ 1020 µM)	> 250	> 250	–	–	–	–	–	–
